Converted amounts (≈) assume the structure as drawn.
Legend:
Assay type in all cases: functional
E6SM [1] = assay: Concentration required to inhibit HSV-1 (KOS) induced cytopathogenicity in E6SM cells by 50%.; details: Homo sapiens
E6SM [2] = assay: Concentration required to inhibit HSV-1 (McIntyre) induced cytopathogenicity in E6SM cells by 50%.; details: Homo sapiens
E6SM [3] = assay: Concentration required to inhibit HSV-2(196) induced cytopathogenicity in E6SM cells by 50%.; details: Homo sapiens
E6SM [4] = assay: Concentration required to cause a microscopically detectable alteration of normal cell morphology in E6SM cells; details: Homo sapiens; read-out: MIC
Outline: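 Uninfected E6SM human embryonic skin-muscle fibroblasts were exposed to compound and examined under the microscope. The value is the minimum concentration that caused a detectable alteration of normal cell morphology.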

E6SM [5] = assay: Concentration required to inhibit HSV-1 (F) induced cytopathogenicity in E6SM cells by 50%.; details: Homo sapiens
E6SM [6] = assay: Concentration required to inhibit HSV-2(G) induced cytopathogenicity in E6SM cells by 50%.; details: Homo sapiens
E6SM [7] = assay: Concentration required to inhibit HSV-2(lyons) induced cytopathogenicity in E6SM cells by 50%.; details: Homo sapiens
E6SM [8] = assay: Concentration required to inhibit TK-HSV-1 (B2006) induced cytopathogenicity in E6SM cells by 50%.; details: Homo sapiens
E6SM [9] = assay: Concentration required to inhibit TK-HSV-1 (VMW1837) induced cytopathogenicity in E6SM cells by 50%.; details: Homo sapiens
E6SM [10] = assay: oncentration required to inhibit VV induced cytopathogenicity in E6SM cells by 50%.; details: Homo sapiens
HEL [11] = assay: Concentration required to cause 50% reduction in HEL cell growth.; details: Homo sapiens; read-out: MIC
Outline: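 Cytotoxicity was measured as inhibition of growth of HEL human embryonic lung fibroblasts. The value is the compound concentration that reduced cell growth by 50%.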

HEL [12] = assay: Concentration required to inhibit CMV (Davis) induced cytopathogenicity in HEL cells by 50%.; details: Homo sapiens
HEL [13] = assay: Concentration required to inhibit TK-VZV (07-1) induced cytopathogenicity in HEL cells by 50%.; details: Homo sapiens
HEL [14] = assay: Concentration required to inhibit TK-VZV (YSR) induced cytopathogenicity in HEL cells by 50%.; details: Homo sapiens
HEL [15] = assay: Concentration required to inhibit VZV (YS) induced cytopathogenicity in HEL cells by 50%.; details: Homo sapiens
HEL [16] = assay: Concentration required to inhibit VZV (oka) induced cytopathogenicity in HEL cells by 50%.; details: Homo sapiens
HEL [17] = assay: Concentration required to inhibit CMV (AD-169) induced cytopathogenicity in HEL cells by 50%.; details: Homo sapiens
E6SM [18] = assay: Concentration required to inhibit VSV induced cytopathogenicity in E6SM cells by 50%.; details: Homo sapiens
Outline: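 Antiviral assay in E6SM human embryonic skin-muscle fibroblasts, with cells infected by vesicular stomatitis virus (VSV) in microtiter plates. Virus-induced cytopathogenicity is assessed. The value is the compound concentration that reduces VSV-induced cytopathogenicity by 50%.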

| SMILES | MIC (E6SM [1]) [µg/mL] | MIC (E6SM [2]) [µg/mL] | MIC (E6SM [3]) [µg/mL] | minimum cytotoxic concentration (morphology alteration) (E6SM [4]) [µg/mL] | MIC (E6SM [5]) [µg/mL] | MIC (E6SM [6]) [µg/mL] | MIC (E6SM [7]) [µg/mL] | MIC (E6SM [8]) [µg/mL] | MIC (E6SM [9]) [µg/mL] | MIC (E6SM [10]) [µg/mL] | CC50 (50% cell growth inhibitory concentration) (HEL [11]) [µg/mL] | MIC (HEL [12]) [µg/mL] | MIC (HEL [13]) [µg/mL] | MIC (HEL [14]) [µg/mL] | MIC (HEL [15]) [µg/mL] | MIC (HEL [16]) [µg/mL] | MIC (HEL [17]) [µg/mL] | MIC (E6SM [18]) [µg/mL] |
| --- | --- | --- | --- | --- | --- | --- | --- | --- | --- | --- | --- | --- | --- | --- | --- | --- | --- | --- |
| O=c1[nH]c(=O)n([C@H]2C[C@H](O)[C@@H](CO)O2)cc1-c1ccc(Br)s1 | 0.03 (≈ 0.0771 µM) | 0.02 (≈ 0.0514 µM) | > 200 | > 400 | 0.07 (≈ 0.18 µM) | 150 (≈ 385 µM) | 150 (≈ 385 µM) | 150 (≈ 385 µM) | 150 (≈ 385 µM) | 70 (≈ 180 µM) | 155 (≈ 398 µM) | > 100 | > 40 | > 40 | 0.03 (≈ 0.0771 µM) | 0.03 (≈ 0.0771 µM) | > 100 | – |
| O=c1[nH]c(=O)n([C@H]2C[C@H](O)[C@@H](CO)O2)cc1-c1cccs1 | 0.45 (≈ 1.45 µM) | 0.1 (≈ 0.322 µM) | 150 (≈ 483 µM) | > 400 | 0.2 (≈ 0.644 µM) | 250 (≈ 806 µM) | 100 (≈ 322 µM) | 300 (≈ 967 µM) | 150 (≈ 483 µM) | > 400 | > 200 | 250 (≈ 806 µM) | 180 (≈ 580 µM) | > 400 | 41 (≈ 132 µM) | 18 (≈ 58 µM) | 250 (≈ 806 µM) | – |
| O=c1[nH]c(=O)n([C@@H]2C[C@H](O)[C@@H](CO)O2)cc1-c1cccs1 | > 200 | – | 150 (≈ 483 µM) | > 400 | – | > 300 | 100 (≈ 322 µM) | > 200 | 150 (≈ 483 µM) | > 200 | 180 (≈ 580 µM) | – | 85 (≈ 274 µM) | 80 (≈ 258 µM) | > 100 | 75 (≈ 242 µM) | > 100 | – |
| O=c1[nH]c(=O)n([C@H]2C[C@H](O)[C@@H](CO)O2)cc1-c1ccc(Cl)s1 | 0.02 (≈ 0.058 µM) | 0.004 (≈ 0.0116 µM) | > 200 | > 400 | 0.04 (≈ 0.116 µM) | > 200 | > 200 | > 200 | > 200 | > 200 | > 50 | – | 35 (≈ 102 µM) | 65 (≈ 189 µM) | 0.02 (≈ 0.058 µM) | 0.02 (≈ 0.058 µM) | > 40 | – |
| Nc1nc(=O)n([C@H]2C[C@H](O)[C@@H](CO)O2)cc1-c1cccs1 | 1.3 (≈ 4.2 µM) | 0.07 (≈ 0.226 µM) | 20 (≈ 64.7 µM) | > 200 | 0.4 (≈ 1.29 µM) | 45 (≈ 145 µM) | 20 (≈ 64.7 µM) | > 100 | > 100 | 20 (≈ 64.7 µM) | 45 (≈ 145 µM) | 40 (≈ 129 µM) | 8 (≈ 25.9 µM) | 30 (≈ 97 µM) | 4 (≈ 12.9 µM) | 3 (≈ 9.7 µM) | 60 (≈ 194 µM) | – |
| Cn1ccnc1-c1cn([C@H]2C[C@H](O)[C@@H](CO)O2)c(=O)[nH]c1=O | > 200 | > 200 | > 200 | > 200 | > 200 | > 200 | > 200 | > 200 | > 200 | > 200 | > 200 | > 400 | > 400 | > 400 | > 400 | > 400 | > 400 | – |
| O=c1[nH]c(=O)n([C@H]2C[C@H](O)[C@@H](CO)O2)cc1-c1ccco1 | 0.2 (≈ 0.68 µM) | 0.2 (≈ 0.68 µM) | > 400 | > 400 | 0.2 (≈ 0.68 µM) | 200 (≈ 680 µM) | > 400 | 150 (≈ 510 µM) | 300 (≈ 1020 µM) | – | 100 (≈ 340 µM) | > 400 | 155 (≈ 527 µM) | 220 (≈ 748 µM) | 7 (≈ 23.8 µM) | 4 (≈ 13.6 µM) | > 400 | 300 (≈ 1020 µM) |
| CC1[C@@H](O)[C@@H](CO)O[C@@H]1n1cc(I)c(=O)[nH]c1=O (stereo partly drawn) | 300 (≈ 815 µM) | 300 (≈ 815 µM) | 300 (≈ 815 µM) | > 400 | 300 (≈ 815 µM) | 300 (≈ 815 µM) | 300 (≈ 815 µM) | 300 (≈ 815 µM) | 150 (≈ 407 µM) | > 400 | > 200 | – | 90 (≈ 244 µM) | 170 (≈ 462 µM) | 10 (≈ 27.2 µM) | 15 (≈ 40.7 µM) | 400 (≈ 1090 µM) | 300 (≈ 815 µM) |
| O=c1[nH]c(=O)n(C2O[C@H](CO)[C@@H](O)[C@@H]2O)cc1-c1cccs1 (stereo partly drawn) | 0.2 (≈ 0.613 µM) | 0.07 (≈ 0.215 µM) | 100 (≈ 306 µM) | > 400 | 0.2 (≈ 0.613 µM) | 20 (≈ 61.3 µM) | 20 (≈ 61.3 µM) | > 400 | > 400 | > 400 | > 200 | 250 (≈ 766 µM) | 370 (≈ 1130 µM) | > 400 | 6.5 (≈ 19.9 µM) | 5.5 (≈ 16.9 µM) | 250 (≈ 766 µM) | – |
| O=c1[nH]c(=O)n([C@@H]2C[C@@H](O)[C@@H](CO)O2)cc1-c1ccco1 | 55 (≈ 187 µM) | 70 (≈ 238 µM) | 150 (≈ 510 µM) | > 400 | 40 (≈ 136 µM) | 300 (≈ 1020 µM) | 150 (≈ 510 µM) | > 200 | 70 (≈ 238 µM) | 300 (≈ 1020 µM) | 110 (≈ 374 µM) | > 100 | 260 (≈ 884 µM) | 240 (≈ 816 µM) | 240 (≈ 816 µM) | 210 (≈ 714 µM) | > 100 | – |
| O=c1[nH]c(=O)n([C@H]2C[C@H](O)[C@@H](CO)O2)cc1/C=C/Br [BRIVUDINE] | 0.02 (≈ 0.06 µM) | 0.02 (≈ 0.06 µM) | > 400 | > 400 | 0.02 (≈ 0.06 µM) | 20 (≈ 60 µM) | 10 (≈ 30 µM) | 20 (≈ 60 µM) | 4 (≈ 12 µM) | 0.07 (≈ 0.21 µM) | – | 250 (≈ 750 µM) | > 40 | > 40 | 0.001 (≈ 0.003 µM) | 0.001 (≈ 0.003 µM) | 250 (≈ 750 µM) | 400 (≈ 1200 µM) |

From ChEMBL document CHEMBL1125605 (1991)
